Screening data from PubChem BioAssay.
NPY-Y1 antag: blocks the human neuropeptide Y Y1 receptor; P25929; HEK293-CNG Y1 cells, membrane potential fluorescence; NPY at EC95, then isoproterenol; inhibition, % at 3.6 µM; 200,000 compounds, 1% hits;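 active = inhibition above the campaign mean inhibition of all tested compounds plus 3 SD, cut at about 20% in these data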;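 also: 0% = DMSO wells given NPY plus isoproterenol and 100% = isoproterenol alone without NPY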
Target sequence (P25929 whole entry, looked up): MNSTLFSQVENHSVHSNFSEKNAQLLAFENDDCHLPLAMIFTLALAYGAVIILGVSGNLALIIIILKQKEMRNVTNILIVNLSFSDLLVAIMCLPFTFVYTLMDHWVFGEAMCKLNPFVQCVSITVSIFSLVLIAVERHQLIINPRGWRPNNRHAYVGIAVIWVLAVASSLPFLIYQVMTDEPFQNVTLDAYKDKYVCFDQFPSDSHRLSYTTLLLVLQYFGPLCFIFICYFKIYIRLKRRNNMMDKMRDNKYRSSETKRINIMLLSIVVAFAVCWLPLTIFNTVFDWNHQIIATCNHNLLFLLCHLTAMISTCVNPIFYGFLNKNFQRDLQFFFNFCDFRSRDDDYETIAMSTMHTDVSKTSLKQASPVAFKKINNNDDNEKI
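Material: HEK293 Y1/CNG channel cell line | Also added: NPY (25 nM), isoproterenol (1 µM), Ro 20-1724 (25 µM) | Compound: One concentration, 3.6 µM, in 0.4% DMSO | Schedule: 3 h dye uptake, 1 h room-temperature compound, 45 min post-isoproterenol | Signal: Membrane-potential fluorescent dye readout | Read-out: % inhibition of NPY effect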
RAM network inh: yeast RAM network inhibition. S. cerevisiae dse1pr::URA3 reporter, 5-FOA growth OD615, 2 d; analog-sensitive cbk1-as2 kinase mutant strain. inhibition, % at 50 µM. 190,000 compounds, 1.8% hits. AID 868;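 active = inhibition above a set limit, 3 SD over mean compound inhibition, cut at about 8.4% in these data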;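 also: 0% = DMSO-only wells with no growth and 100% = 10 µM 1-NA-PP1 full growth; inhibition rescues growth on 5-FOA so higher OD means more RAM inhibition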
NPY1 pot ag: potentiators or agonists of human neuropeptide Y receptor Y1; P25929; AID 1304; activation, % at 3.6 µM; NPY-Y1 expressing cells, potentiator/agonist activation; 220,000 compounds, 0.37% hits; in the data active = activation above about 33%, passing the limit was not always enough;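 also: cells stimulated with NPY at EC10 then isoproterenol at EC100; 0% = low agonist plus stimulus and 100% = saturating agonist plus stimulus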
NPY2 pot ag: potentiates or activates human NPY-Y2 receptor; cells expressing NPY-Y2, potentiator/agonist read-out; activation, % at 3.6 µM; 220,000 compounds, 0.45% hits; AID 1359; in the data active = activation above about 27%;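 also: cells stimulated with NPY near EC25 plus isoproterenol at EC100; 0% = vehicle plus submaximal agonist and 100% = vehicle plus saturating agonist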
INS promoter inh: TRM-6 insulin promoter activity inhibition. inhibition, % at 2 µM. TRM-6 cells, insulin promoter-eGFP reporter, imaging; reporter expression induced with tamoxifen. 130,000 compounds, 0.9% hits;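 active = inhibition above the mean plus 3 SD, with well images judged a real hit on visual review, cut at about 60% in these data, passing the limit was not always enough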
NPY Y2 blocker: blocks the human neuropeptide Y Y2 receptor; inhibition, % at 2.7 µM; P49146; AID 793; NPY-Y2 expressing cells, antagonist mode; 140,000 compounds, 0.99% hits; in the data active = inhibition above about 17%;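 also: 0% = vehicle with agonist challenge and 100% = reference antagonist with challenge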
NPY1 antag ctr: human NPY-Y1 antagonism in NPY-Y2 counter-screen; shares compounds with NPY Y2 blocker; cell-based NPY-Y1 antagonism counterscreen; 710 compounds, 19% hits; inhibition, % at 3.6 µM; in the data active = inhibition above about 20%;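 also: cells challenged with NPY then isoproterenol with cAMP sensed through a CNG channel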
NPY2 antag conf: confirmation of human neuropeptide Y receptor Y2 antagonists. inhibition, % at 2.8 µM. shares compounds with NPY Y2 blocker. 710 compounds, 32% hits. HEK293 NPY-Y2 CNG channel, membrane potential fluorescence;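 active = mean inhibition of triplicate wells above the hit cutoff set in the primary screen, cut at about 17% in these data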;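 also: 0% = DMSO with NPY challenge and 100% = BIIE0246 high control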
* = called active by the depositor. Hits are enriched below; roughly 3.8% of the tested compounds scored in any of these assays.

`COc1ccc(C(=O)OCc2csc(C)n2)c(O)c1` gave NPY-Y1 antag 0, RAM network inh 0, NPY1 pot ag 14, NPY2 pot ag -11 and INS promoter inh -29.
Cc1nc(-c2ccccc2)sc1C(=O)CSc1ccc(Cl)cc1 was read as NPY-Y1 antag 17, RAM network inh 1, NPY1 pot ag -12, NPY2 pot ag -3, INS promoter inh 40, NPY Y2 blocker 20*, NPY1 antag ctr 14 and NPY2 antag conf 25*.
`Cc1ccccc1OCCCSc1nc2ccccc2[nH]1` gave NPY-Y1 antag 7, RAM network inh 1, NPY1 pot ag -12, NPY2 pot ag 8, INS promoter inh 38, NPY Y2 blocker 17*, NPY1 antag ctr 4 and NPY2 antag conf 2.
COc1ccc(Cl)cc1S(=O)(=O)N1CCN(c2ccc(F)cc2)CC1 was read as NPY-Y1 antag -13, RAM network inh 2, NPY1 pot ag 35, NPY2 pot ag 35, INS promoter inh 19 and NPY Y2 blocker -6.
For O=C(CCCN1C(=O)c2ccccc2C1=O)Nc1sc2c(c1C(=O)NCc1ccco1)CCC2 the results were NPY-Y1 antag 4, RAM network inh 4, NPY1 pot ag -17, NPY2 pot ag 16, INS promoter inh -3 and NPY Y2 blocker 4.
`CCN(CC)CCCNC(=O)CCC(=O)NNc1nc2ccccc2c2nc(C)nn12` gave NPY-Y1 antag 3, RAM network inh 2, NPY1 pot ag -15, NPY2 pot ag -8 and INS promoter inh -57.
For CN(/N=C/c1ccncc1)C1=NS(=O)(=O)c2ccccc21 the results were NPY-Y1 antag 4, RAM network inh 4, NPY1 pot ag 25, NPY2 pot ag 4, NPY Y2 blocker 21*, NPY1 antag ctr 2 and NPY2 antag conf 1.
`COc1ccc(CN2CCC(N3CCC(C(=O)N4CCOCC4)CC3)CC2)c(F)c1` gave NPY-Y1 antag -2, RAM network inh 1, NPY1 pot ag -22 and NPY2 pot ag -13.
Screening COc1cc(OC)cc(C(=O)Nc2ccc(S(=O)(=O)Nc3nc(C)cc(C)n3)cc2)c1 returned NPY-Y1 antag 8, RAM network inh 5, NPY1 pot ag 20 and NPY2 pot ag 4.
CCc1cc(C(=O)Cc2nc3ccccc3s2)c(O)cc1OCC(=O)O was read as NPY1 pot ag 17 and NPY2 pot ag -6.
`Cc1ccc2nc(Cl)c(CN(Cc3cccs3)C(=O)C3CC3)cc2c1` gave NPY-Y1 antag 18, RAM network inh 2, NPY1 pot ag -39, NPY2 pot ag -12, INS promoter inh 22, NPY Y2 blocker 19*, NPY1 antag ctr 15 and NPY2 antag conf 12.
COc1ccccc1OCCCCN1CCN(C(c2ccccc2)c2ccccc2)CC1 was read as NPY-Y1 antag 5, RAM network inh 2, NPY1 pot ag -34, NPY2 pot ag -28, INS promoter inh 15, NPY Y2 blocker 20*, NPY1 antag ctr 14 and NPY2 antag conf 25*.
`Clc1ccccc1CSc1nnc(/C=C/c2ccccc2)o1` gave NPY-Y1 antag 11, RAM network inh 7, NPY1 pot ag -19, NPY2 pot ag -10, INS promoter inh -31, NPY Y2 blocker 20*, NPY1 antag ctr 20 and NPY2 antag conf 21*.
COC(=O)CCCCC1SCC(NC(=O)c2ccccc2)C1=O (stereo not given) was read as NPY-Y1 antag -5, RAM network inh 2, NPY1 pot ag 6 and NPY2 pot ag -7.
For OCCN(C=NC1=NN(c2cccc(C(F)(F)F)c2)CC1)CCO the results were NPY-Y1 antag -2, RAM network inh 1, NPY1 pot ag 5, NPY2 pot ag 5, INS promoter inh 3 and NPY Y2 blocker -1.
For CCCCNC(=O)c1onc(CSc2ccc(C)c(C)c2)c1C(=O)O the results were NPY-Y1 antag 15, RAM network inh 6, NPY1 pot ag -49, NPY2 pot ag -38 and NPY Y2 blocker 13.
Screening Cc1c(NC(=O)c2ccc(COc3ccc4ccccc4c3)o2)c(=O)n(-c2ccccc2)n1C returned NPY-Y1 antag 8, RAM network inh 2, NPY1 pot ag -11, NPY2 pot ag -4, INS promoter inh 20, NPY Y2 blocker 18*, NPY1 antag ctr 15 and NPY2 antag conf 9.
For CCOc1ccc2[nH]c(=O)c(C(c3nnnn3Cc3ccco3)N3CCCC(C)C3)cc2c1 (stereo not given) the results were NPY-Y1 antag 12, RAM network inh 0, NPY1 pot ag -15, NPY2 pot ag 8, INS promoter inh -7, NPY Y2 blocker 18*, NPY1 antag ctr 5 and NPY2 antag conf 4.
`Cc1ccc(C2C=NN(c3ccccc3)C2=O)cc1` (stereo not given) gave NPY-Y1 antag -4, RAM network inh 3, NPY1 pot ag 23 and NPY2 pot ag 3.
Screening CCN1CCN(C(=O)Nc2cccc(C(F)(F)F)c2)CC1 returned NPY-Y1 antag 2, RAM network inh 3, NPY1 pot ag -16, NPY2 pot ag 3, INS promoter inh 43 and NPY Y2 blocker -1.
Screening CCN1C(=O)/C(=C/c2nc3ccccc3c(=O)n2-c2ccc(C)cc2)c2ccccc21 returned NPY-Y1 antag -3, RAM network inh 3, NPY1 pot ag 10, NPY2 pot ag -3 and NPY Y2 blocker -1.
For CCN1C(=O)C(Cc2nc3ccccc3c(=O)n2-c2ccccc2)c2ccccc21 (stereo not given) the results were NPY-Y1 antag 11, RAM network inh -1, NPY1 pot ag -19, NPY2 pot ag -7, INS promoter inh -83, NPY Y2 blocker 23*, NPY1 antag ctr 5 and NPY2 antag conf 9.
COc1cc(NC(=O)CSc2cc(C)c3cc(C)cc(C)c3n2)c(C(=O)O)cc1OC was read as NPY1 pot ag 5 and NPY2 pot ag -25.
`Cc1ccc(C(C(=O)NC2CCCC2)N(C(=O)Cc2cccs2)c2ccc(C)c(C)c2)o1` (stereo not given) gave NPY-Y1 antag 18, RAM network inh 1, NPY1 pot ag -26, NPY2 pot ag -7, INS promoter inh -8, NPY Y2 blocker 24*, NPY1 antag ctr 14 and NPY2 antag conf 9.
`Cc1cc(C)nc(N/N=C/C2=C(N3CCOCC3)C(=C/c3ccccc3)/CC2)n1` gave NPY-Y1 antag 17, RAM network inh 4, NPY1 pot ag 0, NPY2 pot ag 6, INS promoter inh -50, NPY Y2 blocker 76*, NPY1 antag ctr 56* and NPY2 antag conf 72*.
`O=C(O)CCn1c(-c2ccccc2)cc2ccccc21` gave NPY-Y1 antag 3, RAM network inh -2, NPY1 pot ag -10 and NPY2 pot ag -22.
